From ChEMBL document CHEMBL4257590, “Semisynthesis of Platensimycin Derivatives with Antibiotic Activities in Mice via Suzuki-Miyaura Cross-Coupling Reactions” (J Med Chem, 2018)
The source made the active and inactive calls.

What was measured:
Staphylococcus aureus [1] = experiment: Antibacterial activity against Staphylococcus aureus ATCC 29213 after 16 hrs by agar dilution method; assay type: functional; settings: ATCC 29213, 16 h
In short: (§1)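 Agar dilution in LB agar with compound (from methanol solutions) at final 0.5–64 μg/ml per plate. Strains grown 16 h at 37 °C, 250 rpm in LB broth, adjusted to OD600 0.25±0.05, diluted 10^4-fold; 2 μl spotted per plate, incubated 16 h at 37 °C. MIC = lowest concentration with no visible colonies; at least two independent experiments. Linezolid and PTM as controls.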

Staphylococcus aureus [2] = experiment: Antibacterial activity against methicillin-sensitive Staphylococcus aureus isolate 1 after 16 hrs by agar dilution method; assay type: functional; settings: isolate 1, 16 h; in short: as §1
Staphylococcus aureus [3] = experiment: Antibacterial activity against methicillin-sensitive Staphylococcus aureus isolate 2 after 16 hrs by agar dilution method; assay type: functional; settings: isolate 2, 16 h; in short: as §1
Staphylococcus aureus [4] = experiment: Antibacterial activity against methicillin-resistant Staphylococcus aureus isolate 3 after 16 hrs by agar dilution method; assay type: functional; settings: isolate 3, 16 h; in short: as §1
Staphylococcus aureus [5] = experiment: Antibacterial activity against methicillin-resistant Staphylococcus aureus isolate 4 after 16 hrs by agar dilution method; assay type: functional; settings: isolate 4, 16 h; in short: as §1
Staphylococcus aureus [6] = experiment: Antibacterial activity against methicillin-resistant Staphylococcus aureus isolate 5 after 16 hrs by agar dilution method; assay type: functional; settings: isolate 5, 16 h; in short: as §1
Staphylococcus aureus [7] = experiment: Antibacterial activity against methicillin-resistant Staphylococcus aureus isolate 6 after 16 hrs by agar dilution method; assay type: functional; settings: isolate 6, 16 h; in short: as §1
Staphylococcus aureus [8] = experiment: Antibacterial activity against methicillin-resistant Staphylococcus aureus infected in C57BL/6J mouse assessed as reduction in bacterial load in blood at 50 mg/kg, ip administered 1 and 5 hrs postinfection and measured at 12 hrs post bacterial infection; assay type: functional, organism-based
In short: (§2)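 Female C57BL/6J mice, 6–8 weeks, 18–21 g, infected ip with 2 × 10^7 CFU MRSA in 0.2 ml saline with 5% hog gastric mucin. Dosed ip 50 mg/kg at 1 and 5 h post-infection; test agents at 5 mg/mL in 12.5% DMSO/30% propanediol/30% PEG400/27.5% saline, vancomycin in saline, saline control. At 12 h blood and homogenized kidneys plated on LB agar overnight at 37 °C for CFU; n = 5, mean ± SEM, unpaired two-tailed t-test.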

Staphylococcus aureus [9] = experiment: Antibacterial activity against methicillin-resistant Staphylococcus aureus infected in C57BL/6J mouse assessed as reduction in bacterial load in kidney at 50 mg/kg, ip administered 1 and 5 hrs postinfection and measured at 12 hrs post bacterial infection; assay type: functional, organism-based; in short: as §2
Mus musculus = experiment: Toxicity in C57BL/6J mouse infected with methicillin-resistant Staphylococcus aureus assessed as effect on mouse body weight at 10 mg/kg, ip administered 1 and 5 hrs postinfection and measured for 7 days; assay type: organism-based; settings: in vivo, 168 h
In short: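 Lethal peritonitis: female C57BL/6J mice, 6–8 weeks, 18–21 g, infected ip with 2 × 10^7 CFU MRSA in 0.5 ml saline with 5% (w/v) mucin. Treated ip 0.2 mL/mouse at 1 and 5 h post-infection (n = 5/group): 50 mg/kg at 5 mg/mL in 12.5% DMSO vehicle, or 10 mg/kg at 1 mg/mL in 2.5% DMSO/30% propanediol/30% PEG400/37.5% saline; vancomycin in saline, saline control. Checked twice daily for survival and body weight over 7 days.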

Staphylococcus aureus [10] = experiment: Antibacterial activity against methicillin-resistant Staphylococcus aureus after 18 hrs in presence of 10% human serum by resazurin dye-based assay; assay type: functional
In short: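 One clinical MRSA strain grown to exponential phase (OD600 = 0.5), diluted to 10^6 CFU/ml in Mueller-Hinton broth; 100 μl compound dilutions mixed with 100 μl bacteria with or without 10% human serum, 18 h at 37 °C. Resazurin (0.66 mM, 50 μl) then added and read visually.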

CCCCCc1ccc(C2=C[C@]34C[C@@H]5C[C@H](O[C@@]5(C)C3)[C@H]4[C@](C)(CCC(=O)Nc3c(O)ccc(C(=O)O)c3O)C2=O)cc1
4 µg/mL: MIC (Staphylococcus aureus [1]) | MIC (Staphylococcus aureus [2]) | MIC (Staphylococcus aureus [3]) | MIC (Staphylococcus aureus [4]) | MIC (Staphylococcus aureus [5]) | MIC (Staphylococcus aureus [6]) | MIC (Staphylococcus aureus [7])

C[C@]12C[C@@]34C=C(c5ccccc5-c5ccccc5)C(=O)[C@@](C)(CCC(=O)Nc5c(O)ccc(C(=O)O)c5O)[C@@H]3[C@H](C[C@H]1C4)O2
4 µg/mL: MIC (Staphylococcus aureus [1])
8 µg/mL: MIC (Staphylococcus aureus [2]) | MIC (Staphylococcus aureus [3]) | MIC (Staphylococcus aureus [4]) | MIC (Staphylococcus aureus [5]) | MIC (Staphylococcus aureus [6]) | MIC (Staphylococcus aureus [7])

C[C@]12C[C@@]34C=C(c5ccc(-c6ccccc6)cc5)C(=O)[C@@](C)(CCC(=O)Nc5c(O)ccc(C(=O)O)c5O)[C@@H]3[C@H](C[C@H]1C4)O2
4 µg/mL: MIC (Staphylococcus aureus [1])
8 µg/mL: MIC (Staphylococcus aureus [2]) | MIC (Staphylococcus aureus [3]) | MIC (Staphylococcus aureus [4]) | MIC (Staphylococcus aureus [5]) | MIC (Staphylococcus aureus [6]) | MIC (Staphylococcus aureus [7])

COc1ccccc1C1=C[C@]23C[C@@H]4C[C@H](O[C@@]4(C)C2)[C@H]3[C@](C)(CCC(=O)Nc2c(O)ccc(C(=O)O)c2O)C1=O
16 µg/mL: MIC (Staphylococcus aureus [3]) | MIC (Staphylococcus aureus [4]) | MIC (Staphylococcus aureus [5]) | MIC (Staphylococcus aureus [6]) | MIC (Staphylococcus aureus [7])
8 µg/mL: MIC (Staphylococcus aureus [1]) | MIC (Staphylococcus aureus [2])

C[C@]12C[C@@]34C=C(c5cccc(-c6ccccc6)c5)C(=O)[C@@](C)(CCC(=O)Nc5c(O)ccc(C(=O)O)c5O)[C@@H]3[C@H](C[C@H]1C4)O2
8 µg/mL: MIC (Staphylococcus aureus [1]) | MIC (Staphylococcus aureus [2]) | MIC (Staphylococcus aureus [3]) | MIC (Staphylococcus aureus [4]) | MIC (Staphylococcus aureus [5]) | MIC (Staphylococcus aureus [6]) | MIC (Staphylococcus aureus [7])

C[C@]12C[C@@]34C=C(c5cc6ccccc6c6ccccc56)C(=O)[C@@](C)(CCC(=O)Nc5c(O)ccc(C(=O)O)c5O)[C@@H]3[C@H](C[C@H]1C4)O2
4 µg/mL: MIC (Staphylococcus aureus [4]) | MIC (Staphylococcus aureus [6])
2 µg/mL: MIC (Staphylococcus aureus [1]) | MIC (Staphylococcus aureus [2]) | MIC (Staphylococcus aureus [3]) | MIC (Staphylococcus aureus [5]) | MIC (Staphylococcus aureus [7])

C[C@]12C[C@@]34C=C(c5cc(Cl)cc(Cl)c5)C(=O)[C@@](C)(CCC(=O)Nc5c(O)ccc(C(=O)O)c5O)[C@@H]3[C@H](C[C@H]1C4)O2
8 µg/mL: MIC (Staphylococcus aureus [1]) | MIC (Staphylococcus aureus [2]) | MIC (Staphylococcus aureus [3]) | MIC (Staphylococcus aureus [4]) | MIC (Staphylococcus aureus [5]) | MIC (Staphylococcus aureus [6]) | MIC (Staphylococcus aureus [7])

CN[C@H](CC(C)C)C(=O)N[C@H]1C(=O)N[C@@H](CC(N)=O)C(=O)N[C@H]2C(=O)N[C@H]3C(=O)N[C@H](C(=O)N[C@H](C(=O)O)c4cc(O)cc(O)c4-c4cc3ccc4O)[C@H](O)c3ccc(c(Cl)c3)Oc3cc2cc(c3O[C@@H]2O[C@H](CO)[C@@H](O)[C@H](O)[C@H]2O[C@H]2C[C@](C)(N)[C@H](O)[C@H](C)O2)Oc2ccc(cc2Cl)[C@H]1O [VANCOMYCIN]
Non-Toxic: Activity (Mus musculus)
active: Activity (Staphylococcus aureus [8]) | Activity (Staphylococcus aureus [9])

C[C@]12C[C@@]34C=C(c5ccc(Br)cc5)C(=O)[C@@](C)(CCC(=O)Nc5c(O)ccc(C(=O)O)c5O)[C@@H]3[C@H](C[C@H]1C4)O2
2 µg/mL: MIC (Staphylococcus aureus [1]) | MIC (Staphylococcus aureus [2]) | MIC (Staphylococcus aureus [6]) | MIC (Staphylococcus aureus [7])
4 µg/mL: MIC (Staphylococcus aureus [3]) | MIC (Staphylococcus aureus [4]) | MIC (Staphylococcus aureus [5])

C[C@]12C[C@@]34C=C(c5cccc(C(F)(F)F)c5)C(=O)[C@@](C)(CCC(=O)Nc5c(O)ccc(C(=O)O)c5O)[C@@H]3[C@H](C[C@H]1C4)O2
4 µg/mL: MIC (Staphylococcus aureus [1]) | MIC (Staphylococcus aureus [2])
8 µg/mL: MIC (Staphylococcus aureus [3]) | MIC (Staphylococcus aureus [4]) | MIC (Staphylococcus aureus [5]) | MIC (Staphylococcus aureus [6]) | MIC (Staphylococcus aureus [7])

Cc1cccc(C2=C[C@]34C[C@@H]5C[C@H](O[C@@]5(C)C3)[C@H]4[C@](C)(CCC(=O)Nc3c(O)ccc(C(=O)O)c3O)C2=O)c1
4 µg/mL: MIC (Staphylococcus aureus [2]) | MIC (Staphylococcus aureus [3])
8 µg/mL: MIC (Staphylococcus aureus [1]) | MIC (Staphylococcus aureus [4]) | MIC (Staphylococcus aureus [5]) | MIC (Staphylococcus aureus [6]) | MIC (Staphylococcus aureus [7])

C[C@]12C[C@@]34C=C(c5cccc(O)c5)C(=O)[C@@](C)(CCC(=O)Nc5c(O)ccc(C(=O)O)c5O)[C@@H]3[C@H](C[C@H]1C4)O2
32 µg/mL: MIC (Staphylococcus aureus [1]) | MIC (Staphylococcus aureus [2]) | MIC (Staphylococcus aureus [3]) | MIC (Staphylococcus aureus [4]) | MIC (Staphylococcus aureus [5]) | MIC (Staphylococcus aureus [6]) | MIC (Staphylococcus aureus [7])

Cc1ccccc1C1=C[C@]23C[C@@H]4C[C@H](O[C@@]4(C)C2)[C@H]3[C@](C)(CCC(=O)Nc2c(O)ccc(C(=O)O)c2O)C1=O
16 µg/mL: MIC (Staphylococcus aureus [3]) | MIC (Staphylococcus aureus [4]) | MIC (Staphylococcus aureus [5]) | MIC (Staphylococcus aureus [6]) | MIC (Staphylococcus aureus [7])
8 µg/mL: MIC (Staphylococcus aureus [1]) | MIC (Staphylococcus aureus [2])

C[C@]12C[C@@]34C=CC(=O)[C@@](C)(CCC(=O)Nc5c(O)ccc(C(=O)O)c5O)[C@@H]3[C@H](C[C@H]1C4)O2
0.5 µg/mL: MIC (Staphylococcus aureus [1]) | MIC (Staphylococcus aureus [2]) | MIC (Staphylococcus aureus [3]) | MIC (Staphylococcus aureus [4])
8 µg/mL: MIC (Staphylococcus aureus [10])
1 µg/mL: MIC (Staphylococcus aureus [5]) | MIC (Staphylococcus aureus [6]) | MIC (Staphylococcus aureus [7])
active: Activity (Staphylococcus aureus [8]) | Activity (Staphylococcus aureus [9])

C[C@]12C[C@@]34C=C(c5ccccc5)C(=O)[C@@](C)(CCC(=O)Nc5c(O)ccc(C(=O)O)c5O)[C@@H]3[C@H](C[C@H]1C4)O2
16 µg/mL: MIC (Staphylococcus aureus [1]) | MIC (Staphylococcus aureus [2]) | MIC (Staphylococcus aureus [3]) | MIC (Staphylococcus aureus [4]) | MIC (Staphylococcus aureus [5]) | MIC (Staphylococcus aureus [6]) | MIC (Staphylococcus aureus [7])

C[C@]12C[C@@]34C=C(c5ccc(C=O)cc5)C(=O)[C@@](C)(CCC(=O)Nc5c(O)ccc(C(=O)O)c5O)[C@@H]3[C@H](C[C@H]1C4)O2
16 µg/mL: MIC (Staphylococcus aureus [2]) | MIC (Staphylococcus aureus [3])
32 µg/mL: MIC (Staphylococcus aureus [1]) | MIC (Staphylococcus aureus [4]) | MIC (Staphylococcus aureus [5]) | MIC (Staphylococcus aureus [6]) | MIC (Staphylococcus aureus [7])

C[C@]12C[C@@]34C=C(c5ccc6ccccc6c5)C(=O)[C@@](C)(CCC(=O)Nc5c(O)ccc(C(=O)O)c5O)[C@@H]3[C@H](C[C@H]1C4)O2
8 µg/mL: MIC (Staphylococcus aureus [1]) | MIC (Staphylococcus aureus [2]) | MIC (Staphylococcus aureus [3]) | MIC (Staphylococcus aureus [4]) | MIC (Staphylococcus aureus [5]) | MIC (Staphylococcus aureus [6]) | MIC (Staphylococcus aureus [7])

Cc1cc(C)cc(C2=C[C@]34C[C@@H]5C[C@H](O[C@@]5(C)C3)[C@H]4[C@](C)(CCC(=O)Nc3c(O)ccc(C(=O)O)c3O)C2=O)c1
4 µg/mL: MIC (Staphylococcus aureus [1]) | MIC (Staphylococcus aureus [2]) | MIC (Staphylococcus aureus [3]) | MIC (Staphylococcus aureus [4]) | MIC (Staphylococcus aureus [5]) | MIC (Staphylococcus aureus [6]) | MIC (Staphylococcus aureus [7])

Cc1ccc(C2=C[C@]34C[C@@H]5C[C@H](O[C@@]5(C)C3)[C@H]4[C@](C)(CCC(=O)Nc3c(O)ccc(C(=O)O)c3O)C2=O)cc1
8 µg/mL: MIC (Staphylococcus aureus [1]) | MIC (Staphylococcus aureus [2]) | MIC (Staphylococcus aureus [3]) | MIC (Staphylococcus aureus [4])
16 µg/mL: MIC (Staphylococcus aureus [5]) | MIC (Staphylococcus aureus [6]) | MIC (Staphylococcus aureus [7])

CC(=O)NC[C@H]1CN(c2ccc(N3CCOCC3)c(F)c2)C(=O)O1 [LINEZOLID]
1 µg/mL: MIC (Staphylococcus aureus [1]) | MIC (Staphylococcus aureus [2]) | MIC (Staphylococcus aureus [3]) | MIC (Staphylococcus aureus [4]) | MIC (Staphylococcus aureus [5]) | MIC (Staphylococcus aureus [6]) | MIC (Staphylococcus aureus [7])

C[C@]12C[C@@]34C=C(c5cccc(OC(F)(F)F)c5)C(=O)[C@@](C)(CCC(=O)Nc5c(O)ccc(C(=O)O)c5O)[C@@H]3[C@H](C[C@H]1C4)O2
8 µg/mL: MIC (Staphylococcus aureus [1]) | MIC (Staphylococcus aureus [2]) | MIC (Staphylococcus aureus [3]) | MIC (Staphylococcus aureus [4]) | MIC (Staphylococcus aureus [5]) | MIC (Staphylococcus aureus [6]) | MIC (Staphylococcus aureus [7])
